# Assay outcomes as filed in PubChem.
# pPAFAH FP inh = pPAFAH enzyme inhibitors, primary screen, biochemical, fluorescence polarization, human | hit rate 1.5% among 330,000 | recombinant pPAFAH, FP-rhodamine probe fluorescence polarization | Platelet-activating factor acetylhydrolase (Homo sapiens), Q13093 | inhibition, % at 3.39 µM;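 active = inhibition above the mean inhibition across the screen plus 3 SD, cut at about 25% in these data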;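 also: inhibitors block binding of the rhodamine activity-based probe so polarization drops; 0% = enzyme with DMSO and 100% = wells lacking pPAFAH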
# PAFAH2 inh = PAFAH2 enzyme inhibitors, primary screen, biochemical, fluorescence polarization, human; Platelet-activating factor acetylhydrolase 2, cytoplasmic (Homo sapiens), Q99487; hit rate 0.99% among 340,000; AID 492956, 2010; recombinant PAFAH2, FP-rhodamine activity probe; inhibition, % at 3.39 µM;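 active = inhibition above the mean over all tested compounds plus 3 SD, cut at about 30% in these data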;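 also: inhibitors block probe labeling of enzyme so polarization drops; 0% = enzyme with DMSO and 100% = wells lacking PAFAH2 protein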
# PAFAH1B3 FP inh = PAFAH1B3 enzyme inhibitors, primary screen, biochemical, fluorescence polarization, human. Platelet-activating factor acetylhydrolase IB subunit alpha1 (Homo sapiens), Q15102. recombinant PAFAH1B3, FP-rhodamine probe. inhibition, % at 3.39 µM. hit rate 0.28% among 340,000. AID 492972, 2010;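 active = inhibition above the screen-wide average of all tested compounds plus 3 SD, cut at about 25% in these data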;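 also: 0% = enzyme with DMSO only and 100% = wells lacking PAFAH1B3 protein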
# Target sequence (Q15102 whole entry, looked up): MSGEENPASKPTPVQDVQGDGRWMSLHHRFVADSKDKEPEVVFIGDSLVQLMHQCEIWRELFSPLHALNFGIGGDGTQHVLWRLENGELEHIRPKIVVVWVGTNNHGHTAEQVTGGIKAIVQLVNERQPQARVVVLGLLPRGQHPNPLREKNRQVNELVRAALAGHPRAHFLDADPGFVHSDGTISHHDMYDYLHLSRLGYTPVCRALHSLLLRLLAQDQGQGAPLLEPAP
# VIM-2 inhibitor = VIM-2 metallo-beta-lactamase inhibitors, primary screen, biochemical, epi-absorbance readout, Pseudomonas aeruginosa enzyme; purified VIM-2, nitrocefin hydrolysis, epi-absorbance fluorescence; inhibition, % at 5.6 µM; hit rate 0.89% among 290,000; AID 1527, 2009;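 active = inhibition above the mean of all tested compounds plus 3 SD, cutoff set per screening run, cut at about 7.5% in these data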;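 also: red hydrolysis product quenches plate fluorescence so inhibitors raise well fluorescence; 0% = enzyme with DMSO and 100% = DMSO without enzyme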
# IMP-1 inhibitor = IMP-1 metallo-beta-lactamase inhibitors, primary screen, biochemical, epi-absorbance readout, Pseudomonas aeruginosa enzyme; metallo-beta-lactamase IMP-1 (Pseudomonas aeruginosa); purified IMP-1, nitrocefin hydrolysis, epi-absorbance fluorescence; inhibition, % at 5.6 µM; hit rate 0.45% among 290,000; AID 1556, 2009;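 active = inhibition above the mean plus 3 SD of all compounds in the same screening run, cut at about 4.5% in these data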;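 also: 0% = IMP-1 with DMSO and 100% = DMSO wells lacking enzyme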
#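 System: Purified recombinant IMP-1 metallo-beta-lactamase enzyme | Measured by: Fluorescence quenching readout, ex 480/em 530 nm | Replication: Singlicate | Incubation: 15 min preincubation plus 25 min reaction at 25 °C | Evaluation: Percent inhibition from optical density relative to buffer-blank wells | Benchmarks: DMSO with and without IMP-1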
# PAFAH1B2 inh = PAFAH1B2 enzyme inhibitors, primary screen, biochemical, fluorescence polarization, human | AID 492953, 2010 | recombinant PAFAH1B2, FP-rhodamine activity probe | inhibition, % at 3.39 µM | Platelet-activating factor acetylhydrolase IB subunit alpha2 (Homo sapiens), P68402 | hit rate 1.2% among 340,000;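 active = inhibition above the mean of all tested compounds plus 3 SD, cut at about 24% in these data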;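 also: 0% = enzyme with DMSO and 100% = wells lacking PAFAH1B2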
# Target sequence (P68402 whole entry, looked up): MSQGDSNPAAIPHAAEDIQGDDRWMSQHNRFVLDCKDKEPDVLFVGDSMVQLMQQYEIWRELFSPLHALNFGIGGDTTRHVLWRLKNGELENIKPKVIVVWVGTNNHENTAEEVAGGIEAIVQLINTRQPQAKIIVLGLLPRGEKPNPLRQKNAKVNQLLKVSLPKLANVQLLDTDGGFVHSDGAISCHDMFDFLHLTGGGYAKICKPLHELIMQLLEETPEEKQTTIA
# PAFAH2 FP conf = PAFAH2 enzyme inhibitors, confirmation, biochemical, fluorescence polarization, human | shares compounds with PAFAH2 inh | recombinant PAFAH2, FP-rhodamine activity probe | inhibition, % at 3.39 µM | hit rate 65% among 2,300 | AID 493030, 2011;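 active = mean inhibition over three repeats above a set limit taken from the earlier primary screen, cut at about 30% in these data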;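 also: inhibitor blocks binding of rhodamine activity probe so polarization falls; 0% = enzyme with DMSO and 100% = wells lacking PAFAH2 protein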
# Numbers without * were called inactive; x = not tested or not shown. An excerpt weighted towards active compounds, which were near 3.6% of everything screened.
SMILES,pPAFAH FP inh,PAFAH2 inh,PAFAH1B3 FP inh,VIM-2 inhibitor,IMP-1 inhibitor,PAFAH1B2 inh,PAFAH2 FP conf
Cc1cc(C(=O)OCC(=O)Nc2ccccc2C#N)c(C)o1,x,43*,2,x,x,1,32*
CCCCCCCCN1[C@@H](CC(=O)OC)c2cc(F)ccc2S1(=O)=O,4,-6,0,x,x,10,x
Cc1ccsc1C(=O)OCC(=O)NCCC1=CCCCC1,9,32*,-2,-2,-1,0,25
CC1CC1C(=O)OCC(=O)NCc1ccccc1 (configuration not stated),2,36*,1,x,x,0,25
CC(=O)N1CC=C2C(C#N)=C(N)C(C#N)(C#N)[C@H](c3ccoc3)[C@H]2C1,3,2,4,-1,-1,4,x
O=C(CCC1CCCC1)NNC(=O)COc1ccc(Br)cc1,5,35*,11,x,x,19,23
CCCNC(=O)COC(=O)/C=C/c1cccc(F)c1,6,33*,3,-4,-2,7,20
O=C1CC2(CCN(C(=O)c3c(F)cccc3F)CC2)Oc2ccccc21,4,2,12,x,x,5,x
CN(CC(=O)Nc1ccc(Cl)c(C(F)(F)F)c1)C(=O)c1cnccn1,0,-2,8,x,x,2,x
CC(=O)Oc1ccc(/C=C/c2nc3ccccc3c(=O)o2)cc1,-5,50*,9,0,0,7,57*
COc1ccccc1CCC(=O)OCC(=O)Nc1ccc(C(N)=O)cc1,11,-1,-5,0,-6,-4,x
CCCCn1c(SCC(=O)OCC)nc2c(sc(=S)n2-c2ccccc2OC)c1=O,6,0,4,-1,-2,6,x
COCC(=O)N1CCC2CC1c1cc(Cl)ccc12 (configuration not stated),x,-2,5,x,x,8,x
O=C(Nc1ccc(F)c(F)c1)C1CCCN(S(=O)(=O)c2cnc[nH]2)C1 (configuration not stated),-2,-4,6,2,-1,0,x
COCCCNC(=O)c1cccc(S(=O)(=O)N2CC3(C)CC2CC(C)(C)C3)c1 (configuration not stated),2,-5,4,x,x,14,x
CCOc1ccc(/C=N/O)cc1,5,-1,-2,-1,-1,4,x
Cc1ccc(NC(=O)Cc2nc(CN(C)CC(=O)Nc3ccc(C)cc3)cs2)cc1,14,31*,5,x,x,9,16
CC(C)(C)NC(=O)COC(=O)c1ccccc1C(=O)c1ccccc1,3,69*,11,1,0,4,56*
O=c1c(-c2ccc(O)cc2)coc2cc(OC3OC(CO)C(O)C(O)C3O)cc(O)c12 (configuration not stated),-5,-6,2,8,1,8,x
CC(C)n1nccc1NC(=O)COC(=O)c1ccc(NC(N)=O)cc1,3,65*,6,x,x,5,46*
COc1cc(C(=O)OCC(=O)N2CCCC2=O)cc(OC)c1C,8,14,2,x,x,0,x
O=C(NCCOc1ccccc1)C1Nc2ccc(OC(F)(F)F)cc2C2C=CCC12 (configuration not stated),4,4,18,x,x,-1,x
Oc1ccc(CN2CCN(Cc3ccccc3)CC2)c2cccnc12,1,-9,1,-1,-2,-1,x
